# E-selectin induc = induces E-selectin expression in human endothelial cells | activation, % at 7.58 µM | 260,000 compounds, 0.37% hits | AID 686992 | HUVEC E-selectin immunofluorescence imaging; normalized: neutral wells 0, TNF-alpha wells 100 | P16581;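 active = mean E-selectin-positive cell signal at least 10% of the positive control, reached in at least 60% of replicates, without over 20% cell loss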
# Target sequence (P16581 whole entry, looked up): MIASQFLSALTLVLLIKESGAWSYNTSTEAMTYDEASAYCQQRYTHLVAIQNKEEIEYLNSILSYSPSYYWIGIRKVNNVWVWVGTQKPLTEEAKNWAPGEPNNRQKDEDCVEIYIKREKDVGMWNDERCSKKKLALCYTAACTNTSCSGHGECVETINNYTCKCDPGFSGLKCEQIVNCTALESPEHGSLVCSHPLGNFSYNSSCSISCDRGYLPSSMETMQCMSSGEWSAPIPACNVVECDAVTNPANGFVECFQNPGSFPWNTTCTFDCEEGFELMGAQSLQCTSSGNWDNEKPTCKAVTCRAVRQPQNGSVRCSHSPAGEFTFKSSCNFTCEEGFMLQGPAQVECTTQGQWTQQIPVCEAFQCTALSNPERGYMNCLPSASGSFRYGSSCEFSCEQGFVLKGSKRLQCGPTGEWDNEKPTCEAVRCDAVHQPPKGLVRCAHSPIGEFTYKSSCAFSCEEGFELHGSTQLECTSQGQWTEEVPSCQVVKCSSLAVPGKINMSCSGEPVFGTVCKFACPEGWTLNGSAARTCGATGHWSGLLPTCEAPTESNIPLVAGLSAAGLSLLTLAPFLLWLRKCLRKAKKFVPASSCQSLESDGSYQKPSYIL
#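 material = human umbilical vein endothelial cells (HUVEC), E-selectin induction | quantity = 3,000 cells/well | medium = EGM-2 growth medium on 0.1% gelatin-coated wells | technique = immunofluorescence imaging | read-out basis = % PE-positive cells | control set = TNF-alpha positive control, DMSO neutral control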
# * = called active by the depositor. Many of the other results were omitted from the sample, so hits are more common in it than they were.
SMILES,E-selectin induc
C[C@@H]1CN([C@H](C)CO)C(=O)c2cccc(NS(=O)(=O)c3ccc(Cl)cc3)c2O[C@H]1CN(C)C(=O)Nc1ccc2c(c1)OCO2,9
C[C@H](CO)N1C[C@H](C)[C@@H](CN(C)S(C)(=O)=O)Oc2ncc(C#CC3CCCCC3)cc2C1=O,0
CCC(=O)OCCCCCCOc1ccc(C(=O)O)cc1,-1
CCCCc1c(C)nc2c(OC)cccc2c1SCCC(=O)O,0
COc1ccc(-c2nc(NC(=O)Cn3c(=O)oc4ccccc43)sc2C)cc1,39*
Cc1ccc(C)c(NC(=O)CN(C)C(=O)c2ccc(-n3cncn3)c([N+](=O)[O-])c2)c1,2
CN1C(=O)c2cc(NC(=O)c3ccc(F)c(F)c3)ccc2OC[C@@H]2O[C@H](CC(=O)N[C@@H]3CCN(Cc4ccccc4)C3)CC[C@H]21,0
CS(=O)(=O)Nc1ccc2c(c1)[C@@H]1C[C@@H](CC(=O)NCc3ccncc3)O[C@@H](CO)[C@@H]1O2,1
Cc1ccc(S(=O)(=O)Nc2cc(-c3ccccc3)nn2C)cc1Cl,53*
CCOC(=O)c1ccc(N(C(=O)c2ccco2)C(C(=O)NC2CCCCC2)c2ccncc2)cc1 (configuration not stated),35*
O=C(C1CC1)N1CC(=O)N2[C@H](CO)[C@H](c3ccc(C4=CCCCC4)cc3)[C@@H]2C1,0
C[C@@H]1CN([C@H](C)CO)C(=O)Cc2cc(NC(=O)c3ccncc3)ccc2O[C@@H]1CN(C)S(C)(=O)=O,15
CC(C(=O)c1ccccc1)C(O)c1ccccn1 (configuration not stated),0
CC(C)NC(=O)Nc1ccc2c(c1)C(=O)N([C@H](C)CO)C[C@H](C)[C@H](CN(C)Cc1ccc(C(F)(F)F)cc1)O2,-20
COc1ccc(S(=O)(=O)N(C)C[C@H]2Oc3ccc(NC(=O)c4ccncc4)cc3C(=O)N([C@@H](C)CO)C[C@H]2C)cc1,22
C[C@@H]1CN([C@H](C)CO)C(=O)c2cccc(NC(=O)C3CC3)c2O[C@H]1CN(C)S(C)(=O)=O,0
C[C@H]1CN([C@@H](C)CO)C(=O)Cc2cc(NC(=O)Nc3cccc4ccccc34)ccc2O[C@@H]1CN(C)S(=O)(=O)c1ccccc1,0
C[C@@H]1CN([C@H](C)CO)C(=O)c2cccc(NC(=O)c3ccc(-c4nccs4)cc3)c2O[C@H]1CN(C)C(=O)Nc1ccc(C(F)(F)F)cc1,0
C/C=C/c1ccc2c(c1)O[C@@H](CN(C)C(=O)NCCC)[C@H](C)CN([C@@H](C)CO)S2(=O)=O,0
COc1ccccc1NC(=O)N[C@@H]1C=C[C@H](CC(=O)NCc2ccc(Cl)c(Cl)c2)O[C@@H]1CO,-1
CCNC(=O)C[C@H]1CC[C@H]2[C@@H](COc3ccc(NC(=O)Nc4cccc(OC)c4)cc3C(=O)N2C)O1,0
COCCCNC(=O)c1ccc2c(=O)n(Cc3ccc(Cl)cc3)c(=S)[nH]c2c1,49*
Cc1cccc(C)c1NC(=O)CN(C)C(=O)c1ccc(-n2cncn2)c([N+](=O)[O-])c1,50*
C[C@@H]1CN([C@@H](C)CO)C(=O)c2cc(-c3ccccc3)cnc2O[C@H]1CN(C)Cc1cccnc1,0
O=C(O)c1c(C(=O)O)c(-c2ccc(F)cc2)n2c1CCC2,15
SMILES,E-selectin induc
N#Cc1ccc(-c2ccc3c(c2)[C@H]2[C@H](CCN2C(=O)CN2CCOCC2)[C@@H](CO)N3)cc1,-1
C[C@@H]1CN([C@H](C)CO)C(=O)c2cccc(NS(C)(=O)=O)c2O[C@H]1CN(C)Cc1ccncc1,125*
N#C[C@@H]1[C@H](c2ccccc2C2=CCCCC2)[C@H](CO)N1C(=O)NC1CCCCC1,0
COC(CNC(=O)c1ccc2c(=O)n(Cc3ccc(Cl)cc3)c(=S)[nH]c2c1)OC,4
C[C@H](CO)N1C[C@H](C)[C@@H](CN(C)S(=O)(=O)c2cn(C)cn2)Oc2ncc(C3=CCCC3)cc2C1=O,1
CO[C@@H]1CN(C)C(=O)c2cc(NC(=O)c3ccccc3)ccc2OC[C@H](C)N(C)C[C@@H]1C,0
C[C@H]1CN([C@@H](C)CO)C(=O)c2cc(NS(=O)(=O)c3cccs3)ccc2O[C@H]1CN(C)S(C)(=O)=O,449*
COc1ccc(NC(=O)N(C)C[C@@H]2Oc3ccc(N(C)C)cc3CC(=O)N([C@@H](C)CO)C[C@H]2C)cc1,-8
CN1C(=O)c2cc(NS(C)(=O)=O)ccc2OC[C@@H]2O[C@@H](CC(=O)NCc3ccccc3)CC[C@@H]21,0
C[C@H]1CCCCO[C@@H](CN(C)C(=O)NC2CCCCC2)[C@@H](C)CN([C@@H](C)CO)C(=O)c2cc(NC(=O)Cc3ccccc3)ccc2O1,0
CC(C)NC(=O)N1C[C@@H]2[C@H](c3ccccc31)[C@@H](CO)N2Cc1ccccc1,0
C[C@H](NC(=O)[C@@H]1[C@@H](CO)[C@@H]2Cn3c(cccc3=O)[C@@H]2N1CC1CC1)c1ccccc1,0
